The values below come from ChEMBL document CHEMBL1148697, “Synthesis and evaluation of new arylbenzo[b]thiophene and diarylthiophene derivatives as inhibitors of the NorA multidrug transporter of Staphylococcus aureus” (2007).

What all share (type): functional
Assay [1] relates to KB. In words: Cytotoxicity against KB cells at 10 uM. Conditions: Homo sapiens. The gist of the method:
(§1)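 Cytotoxicity tested in KB, MCF7 and MCF7R cells with compounds at 10⁻⁵ M.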

Assay [2] relates to MCF7. In words: Cytotoxicity against MCF7 cells at 10 uM. The conditions noted are these: Homo sapiens. In short, it runs like this:
as §1

Assay [3] deals with Staphylococcus aureus. The experiment in a line: Effect on ethidium bromide efflux in quinolone/macrolide-resistant Staphylococcus aureus NorA by measuring remaining initial ethidium concentration at 20 mg/L after 10 mins. The gist of the method: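 S. aureus NorA 1199B grown in LB at 37 °C to A660 0.7–0.8, then loaded with EtBr (10 mg/L) plus CCCP (20 mg/L) for 10 min at 37 °C. Cells spun and resuspended in LB at 37 °C without EtBr, inhibitor added at resuspension. Fluorescence read continuously for 10 min and expressed as percentage of initial fluorescence. At least three experiments.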

Assay [4] has as its system Staphylococcus aureus. In words: Increase in ciprofloxacine uptake in quinolone/macrolide-resistant Staphylococcus aureus […] at 20 mg/L after 10 mins. The gist of the method:
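Cells grown in LB to OD660 0.7–0.8, washed twice and concentrated 20-fold in 100 mM phosphate pH 7.2 with 1 mM MgSO4 and 0.4% glucose. Preincubated 5 min at 37 °C, then ciprofloxacin 10 mg/L added. Samples spun through silicone oil, pellets lysed in glycine–HCl pH 3.0 at 100 °C for 10 min. Fluorescence (ex 242/em 487 nm) read against a lysate standard curve, as ng per 10⁹ CFU.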

Assay [5] deals with MCF7R. The experiment in a line: Cytotoxicity against MCF7R cells at 10 uM. The conditions noted are these: Homo sapiens. In short, it runs like this:
as §1

The next assay has as its system Bacillus subtilis. The experiment in a line: Effect on ethium bromide efflux in Bacillus subtilis at 20 mg/L after 10 mins. The gist of the method:
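B. subtilis ΔΔ (bmr::cat blt::erm) carried plasmid pBEV, which expresses NorA from a strong promoter. Cells were transferred into PBS pH 7.2 with 0.5% glucose at 37 °C. They were loaded with EtBr (10 mg/L) plus CCCP (20 mg/L) for 10 min at 37 °C, spun down and resuspended in LB without EtBr, adding the inhibitor at that point. Fluorescence was recorded continuously for 10 min and expressed as % of initial. Each experiment was done at least three times.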

Assay [6] deals with Staphylococcus aureus. The experiment in a line: Increase in ciprofloxacine uptake in quinolone/macrolide-susceptible Staphylococcus aureus 1199 at 20 mg/L after 10 mins. In short, it runs like this:
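Silicone-oil uptake assay. Cells were grown in LB to OD660 0.7–0.8, washed, and concentrated 20-fold in 100 mM phosphate pH 7.2 with 1 mM MgSO₄ and 0.4% glucose. After 5 min at 37 °C, ciprofloxacin was added at 10 mg/L. Timed samples were spun through silicone oil and the pellets lysed in 0.1 M glycine–HCl pH 3.0 at 100 °C for 10 min. Lysate fluorescence (ex 242/em 487 nm) was read against a standard curve and reported as ng per 10⁹ CFU.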

The subject of assay [7] is Staphylococcus aureus. The experiment in a line: Antibacterial activity against quinolone/macrolide-susceptible Staphylococcus aureus ATCC 25923. In short, it runs like this: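 MIC by twofold serial dilution in Mueller–Hinton broth with 10⁶ CFU/mL inoculum. Read as the lowest concentration with no visible growth after 18 h at 37 °C. Run in triplicate.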
In assay [8] the test system is Staphylococcus aureus. The experiment in a line: Antibacterial activity against quinolone/macrolide-susceptible Staphylococcus aureus ATCC 25923 assessed as growth. In short, it runs like this:
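Single-concentration growth screen: compound added from DMSO solution to a final 100 mg/L in MH medium with 10⁶ CFU/mL bacteria. Incubated at 37 °C with growth read at 650 nm after 1, 2, 8 and 24 h. Ampicillin was the positive control and DMSO the negative control. Scored ++ for no growth, + for growth <10% of the negative control, – otherwise.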

Assay [9] has as its system MCF7. The experiment in a line: Cytotoxicity against MCF7 cells at 0.25 nM. The conditions noted are these: Homo sapiens.
In assay [10] the test system is MCF7R. In words: Cytotoxicity against MCF7R cells at 0.25 nM. Conditions: Homo sapiens.
Assay [11] has as its system KB. In words: Cytotoxicity against KB cells at 0.25 nM. Conditions: Homo sapiens.

The structures appear in SMILES notation. Values after ≈ are worked out from the molar mass of the structure shown.

Consider `COC(=O)/C(=C/c1c(-c2ccc(C#N)cc2)sc2ccccc12)NC(=O)c1ccccc1`, for which the inhibition at 10 µM with KB [1] worked out at 24%; in the assay with MCF7 [2] it was 0%.
For `O=Cc1c(-c2ccccc2)sc2ccccc12`, the “Remaining ethidium fluorescence (% of initial)” value with Staphylococcus aureus [3] amounted to 72%. In addition, the figures for the inhibition at 10 µM in the assay with KB [1], in the assay on MCF7R [5] and with MCF7 [2] were 42%, 37% and 51%, respectively. Moreover, the Activity in the assay with Staphylococcus aureus [4] is 0.07 a.u; in the assay with Bacillus subtilis it was 5%; in the assay with Staphylococcus aureus [6] it was 0.08 a.u.
Take `O=Cc1c(-c2cccnc2)sc2ccccc12`: the “Remaining ethidium fluorescence (% of initial)” value in the assay with Staphylococcus aureus [3] is reported as 72%. In addition, the inhibition at 10 µM is 18% with KB [1], 0% with MCF7R [5] and 3% with MCF7 [2].
In the case of `N#Cc1c(-c2cccc(Cl)c2)sc2ccccc12`, the inhibition at 10 µM in the assay on KB [1] is 23%; with MCF7R [5] it was 20%; with MCF7 [2], 36%.
The molecule `FC(F)(F)COc1c(-c2cccnc2)sc2ccccc12` gave an MIC against Staphylococcus aureus [7] of 100 µg/mL (≈ 323 µM).
As to `N#Cc1ccccc1-c1sc2ccccc2c1OCC(F)(F)F`, the inhibition at 10 µM was 56% with KB [1], 39% in the assay with MCF7R [5] and 49% in the assay with MCF7 [2].
Taken in the same sequence, the figures for `N#Cc1ccccc1-c1c(OCC(F)(F)F)sc2ccccc12` were 100%, 97% and 92%.
Regarding `O=Cc1c(-c2ccccc2)oc2ccccc12`, the “Remaining ethidium fluorescence (% of initial)” value with Staphylococcus aureus [3] was found to be 72%. The inhibition at 10 µM in the assay on KB [1] is 67%; in the assay with MCF7R [5] it was 37%; in the assay with MCF7 [2], 47%.
Take `N#Cc1ccccc1-c1sc2ccccc2c1C=O`: the inhibition at 10 µM is 51% with KB [1], 33% with MCF7R [5] and 38% in the assay on MCF7 [2].
For `COc1ccsc1-c1ccccc1C#N`, in that order: 11%, 4% and 17%.
For `O=Cc1ccsc1-c1ccccc1`, in that order: 33%, 0% and 16%.
In the assay on Staphylococcus aureus [7], `COc1cc(-c2cccnc2)sc1-c1cccnc1` had an MIC of 100 µg/mL (≈ 373 µM).
For `COc1ccc(-c2sc3ccccc3c2C=O)cc1`, the inhibition at 10 µM came out at 89% in the assay with KB [1], 80% with MCF7R [5] and 62% with MCF7 [2].
Taken in the same sequence, the figures for `O=Cc1c(-c2ccc(C(F)(F)F)cc2)sc2ccccc12` were 88%, 59% and 73%.
Taken in the same sequence, the figures for `O=Cc1c(-c2ccc(Cl)cc2)sc2ccccc12` were 67%, 35% and 69%.
As for `COc1c(-c2cccnc2)sc2ccccc12`, the MIC in the assay with Staphylococcus aureus [7] turned out to be 100 µg/mL (≈ 414 µM).
Regarding `N#Cc1sc2ccccc2c1-c1cccnc1`, the figures for the inhibition at 10 µM with KB [1], in the assay on MCF7R [5] and with MCF7 [2] were 37%, 22% and 18%, respectively.
Taken in the same sequence, the figures for `COc1cc(-c2cccc(C(F)(F)F)c2)sc1-c1cccnc1` were 7%, 0% and 0%.
Take `N#Cc1c(-c2ccc(Cl)cc2)sc2ccccc12`: the inhibition at 10 µM in the assay on KB [1] worked out at 29%; with MCF7R [5], 18%; in the assay with MCF7 [2], 27%.
On to `COC(=O)C(Cc1c(-c2ccc(C#N)cc2)sc2ccccc12)NC(=O)c1ccccc1` (racemic), for which the inhibition at 10 µM in the assay on KB [1] was 35%; in the assay with MCF7R [5], 32%; in the assay on MCF7 [2], 12%. Also, the Activity in the assay on Staphylococcus aureus [8] was less than 10%.
In the case of `CC(=O)O[C@@]12CO[C@@H]1C[C@H](O)[C@@]1(C)C(=O)[C@H](O)C3=C(C)[C@@H](OC(=O)[C@H](O)[C@@H](NC(=O)OC(C)(C)C)c4ccccc4)C[C@@](O)([C@@H](OC(=O)c4ccccc4)[C@H]21)C3(C)C` [DOCETAXEL], the figures for the inhibition at 0.00025 µM in the assay with MCF7 [9], with MCF7R [10] and in the assay on KB [11] were 31%, 4% and 87%, respectively.
In the case of `COC(=O)[C@H]1[C@H]2C[C@@H]3c4[nH]c5cc(OC)ccc5c4CCN3C[C@H]2C[C@@H](OC(=O)c2cc(OC)c(OC)c(OC)c2)[C@@H]1OC` [RESERPINE], the “Remaining ethidium fluorescence (% of initial)” value in the assay with Staphylococcus aureus [3] was 72%.
